{
  "source": "paper PMC6886526",
  "about": "(Journal of structural biology, 2016)",
  "key": {"[1]": {"biological_target": "T1, StAcrR (Salmonella enterica subsp. enterica serovar Typhimurium, UniProt Q7CR15)", "experiment": "Fluorescence-based thermal shift", "assay_type": "binding", "details": "for FTS rank (Table S1): rank among hits of the SPC2-ECH008 library screen; for dose-dependent effect on StAcrR thermal stability: 2.5-100 μM ligand"}, "[2]": {"biological_target": "Human enolase 1 (ENO1) (Homo sapiens, UniProt P06733)", "sequence (P06733 whole entry)": "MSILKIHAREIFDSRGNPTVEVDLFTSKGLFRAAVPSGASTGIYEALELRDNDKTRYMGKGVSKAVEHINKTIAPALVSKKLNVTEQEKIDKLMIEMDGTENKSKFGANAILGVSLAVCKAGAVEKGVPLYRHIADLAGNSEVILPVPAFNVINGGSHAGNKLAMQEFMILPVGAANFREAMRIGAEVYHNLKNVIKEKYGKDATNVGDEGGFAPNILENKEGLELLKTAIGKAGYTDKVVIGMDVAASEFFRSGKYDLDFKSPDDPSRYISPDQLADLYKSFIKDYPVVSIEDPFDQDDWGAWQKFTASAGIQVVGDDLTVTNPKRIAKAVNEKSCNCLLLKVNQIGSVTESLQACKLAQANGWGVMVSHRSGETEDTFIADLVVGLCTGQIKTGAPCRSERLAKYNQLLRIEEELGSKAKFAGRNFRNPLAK", "experiment": "FTS assay with negative control protein", "assay_type": "binding", "details": "10, 25, 50 and 100 μM ligand", "method_in_brief": "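Human enolase 1 was mixed with SYPRO Orange dye in 100 mM HEPES pH 7.5 with 150 mM NaCl. Ligands were dispensed acoustically from a DMSO stock. Plates were scanned from 10 to 80 °C at 1.5 °C min-1 on a real-time PCR instrument, reading fluorescence every 10 s. Stabilisation was judged from the melting temperature shift (ΔTm), background reduction and melting-curve shape.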"}, "[3]": {"biological_target": "T1, StAcrR", "experiment": "Competition FP assay in the presence of Pf", "assay_type": "binding", "details": "for IC50: IC50, competition FP, 10 μM StAcrR and 100 nM Pf"}, "[4]": {"test_system": "EcAcrR-Glu67Ala mutant", "details": "ref Li et al., 2007, Su et al.; cited from earlier work"}, "[5]": {"biological_target": "T1, StAcrR", "experiment": "Fluorescence polarization", "assay_type": "binding"}, "[6]": {"biological_target": "human ENO1 (Homo sapiens, UniProt P06733)", "sequence (P06733 whole entry)": "as above", "experiment": "FP binding assay with negative control protein", "details": "ENO1 up to 100 μM"}},
  "note": "Several values for one entry are separate records, joined by “and”; a condition that tells them apart may be missing. Identical values can stand only once.",
  "data": [
    {"smiles": "Cc1cc(N)c2ccccc2[n+]1CCCCCCCCCC[n+]1c(C)cc(N)c2ccccc21", "note": "[Dequalinium chloride, dequalinium]", "values": [
      {"measurement": "change of Tm of StAcrR", "setting": "[1]; below 10 μM ligand", "value": "did not notably change"},
      {"measurement": "FTS rank (Table S1)", "setting": "[1]", "value": 14},
      {"measurement": "effect on thermal stability of human enolase 1", "setting": "[2]", "value": "no effect"},
      {"measurement": "IC50", "setting": "[3]", "value": 22.5, "unit": "µM"}
    ]},
    {"smiles": "O=C(NC(=O)c1c(F)cccc1F)Nc1ccc(Cl)cc1", "note": "[Diflubenzuron, diflubenzuron]", "values": [
      {"measurement": "competition with Pf for binding", "setting": "[3]; negative control ligand", "value": "did not compete"}
    ]},
    {"smiles": "C[C@]12CC[C@@H]3c4ccc(OC(=O)N(CCCl)CCCl)cc4CC[C@H]3[C@@H]1CC[C@@H]2O", "note": "[Estramustine, estramustine]", "values": [
      {"measurement": "dose-dependent effect on StAcrR thermal stability", "setting": "[1]", "value": "Apparent increase in the StAcrR thermal stability at very low concentrations"},
      {"measurement": "FTS rank (Table S1)", "setting": "[1]", "value": 5},
      {"measurement": "IC50", "setting": "[3]", "value": "~18 µM and 18 µM"}
    ]},
    {"smiles": "CC[n+]1c(-c2ccccc2)c2cc(N)ccc2c2ccc(N)cc21", "note": "[Et, ethidium]", "values": [
      {"measurement": "binding by the Glu67Ala mutant of EcAcrR", "setting": "[4]", "value": "abolishment of the binding"},
      {"measurement": "Kd", "setting": "[5]", "value": "67.3 ± 4.6", "unit": "µM"}
    ]},
    {"smiles": "C[C@]12CC[C@@H]3c4ccc(O)cc4C[C@@H](CCCCCCCCC[S+]([O-])CCCC(F)(F)C(F)(F)F)[C@H]3[C@@H]1CC[C@@H]2O", "note": "(stereo partly shown) [Fulvestrant, fulvestrant]", "values": [
      {"measurement": "dose-dependent effect on StAcrR thermal stability", "setting": "[1]", "value": "Apparent increase in the StAcrR thermal stability at very low concentrations"},
      {"measurement": "FTS rank (Table S1)", "setting": "[1]", "value": 1},
      {"measurement": "IC50", "setting": "[3]", "value": 40.1, "unit": "µM"}
    ]},
    {"smiles": "COC1=C(OC)C(=O)C(CCCCCCCCCCO)=C(C)C1=O", "note": "[Idebenone, idebenone]", "values": [
      {"measurement": "dose-dependent effect on StAcrR thermal stability", "setting": "[1]", "value": "required higher concentrations"},
      {"measurement": "FTS rank (Table S1)", "setting": "[1]", "value": 2},
      {"measurement": "IC50", "setting": "[3]", "value": 2.8, "unit": "µM"}
    ]},
    {"smiles": "Nc1ccc2cc3ccc(N)cc3nc2c1", "note": "[Pf, proflavine]", "values": [
      {"measurement": "binding by the Glu67Ala mutant of EcAcrR", "setting": "[4]", "value": "abolishment of the binding"},
      {"measurement": "FP increase with human ENO1", "setting": "[6]", "value": "No FP increase"},
      {"measurement": "Kd", "setting": "[5]", "value": "3.9 ± 0.1", "unit": "µM"},
      {"measurement": "affinity to StAcrR relative to Et and R6G", "setting": "[5]; ratio of FP Kd values", "value": "over 10 fold"}
    ]},
    {"smiles": "C[C@]12CC[C@H](O)CC1=CC[C@@H]1[C@@H]2CC[C@]2(C)C(=O)CC[C@@H]12", "note": "[Prasterone, prasterone]", "values": [
      {"measurement": "dose-dependent effect on StAcrR thermal stability", "setting": "[1]", "value": "required higher concentrations"},
      {"measurement": "FTS rank (Table S1)", "setting": "[1]", "value": 6},
      {"measurement": "FTS rank (Table S1)", "setting": "[1]; listed as prasterone", "value": 9},
      {"measurement": "IC50", "setting": "[3]", "value": 5.4, "unit": "µM"}
    ]},
    {"smiles": "CC/N=c1\\cc2oc3cc(NCC)c(C)cc3c(-c3ccccc3C(=O)OCC)c-2cc1C", "note": "[R6G, rhodamine 6G]", "values": [
      {"measurement": "binding by the Glu67Ala mutant of EcAcrR", "setting": "[4]", "value": "abolishment of the binding"},
      {"measurement": "Kd", "setting": "[5]", "value": "43.7 ± 1.3", "unit": "µM"}
    ]},
    {"smiles": "CC(C)c1nc(CN(C)C(=O)N[C@H](C(=O)N[C@@H](Cc2ccccc2)C[C@H](O)[C@H](Cc2ccccc2)NC(=O)OCc2cncs2)C(C)C)cs1", "note": "[Ritonavir, ritonavir]", "values": [
      {"measurement": "dose-dependent effect on StAcrR thermal stability", "setting": "[1]", "value": "Apparent increase in the StAcrR thermal stability at very low concentrations"},
      {"measurement": "FTS rank (Table S1)", "setting": "[1]", "value": 4}
    ]},
    {"smiles": "CSc1nc2cc(Cl)c(Oc3cccc(Cl)c3Cl)cc2[nH]1", "note": "[Triclabendazole, triclabendazole]", "values": [
      {"measurement": "dose-dependent effect on StAcrR thermal stability", "setting": "[1]", "value": "required higher concentrations"},
      {"measurement": "FTS rank (Table S1)", "setting": "[1]", "value": 3},
      {"measurement": "IC50", "setting": "[3]", "value": 25.7, "unit": "µM"}
    ]}
  ]
}
